Results from ChEMBL document CHEMBL1126896, “Preparation and anti-HIV activity of O-acylated heparin and dermatan sulfate derivatives with low anticoagulant effect” (J Med Chem, 1993).

Assays:
[1] = tested on: HuT78; experiment: Giant-cell formation between persistently HIV-1 infected HUT-78 cells and uninfected MOLT-4 cells; type: functional, cell-based
Method in brief: (§1)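 MOLT-4 cells were co-cultured with an equal number of HUT-78 cells persistently infected with HIV-1 IIIB or HIV-2 ROD, with varying compound concentrations. Syncytia were counted by flow cytofluorography after 24 h. EC50 is the concentration giving 50% protection against giant-cell formation.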

[2] = tested on: HuT78; experiment: Giant-cell formation between persistently HIV-2 infected HUT-78 cells and uninfected MOLT-4 cells; type: functional, cell-based; method in brief: as §1
[3] = In vitro anticoagulant activity determined by clotting test of activated partial thromboplastin time (APTT) on a pool of human plasma; type: functional
Method in brief: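 Activated partial thromboplastin time clotting test on pooled human plasma, run on an automatic coagulometer. Activities were calculated according to the European Pharmacopoeia.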

[4] = tested on: MT4; experiment: Effective concentration to achieve 50% protection of MT-4 cells against the cytopathic effect of HIV-1; type: functional, cell-based
[5] = tested on: MT4; experiment: Effective concentration to achieve 50% protection of MT-4 cells against the cytopathic effect of HIV-2; type: functional, cell-based
[6] = tested on: MT4; experiment: Selectivity index for CC50 (cytotoxic concentration based on the reduction of the viability of mock-infected MT-4 cells) to that of EC50 against HIV-1; type: functional
Method in brief: (§2)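 MT-4 cells at 3 × 10^5 cells/mL were infected with HIV-1 IIIB or HIV-2 ROD at 100 CCID50/mL, or mock-infected, alongside serial compound dilutions. Viability was read by MTT after 5 days at 37 °C. CC50 comes from mock-infected cells and EC50 from protection against cytopathicity. Index = CC50/EC50.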

[7] = tested on: MT4; experiment: Selectivity index for CC50 (cytotoxic concentration based on reduction of viability of mock-infected MT-4 cells) to that of EC50 against HIV-2; type: functional; method in brief: as §2
[8] = Homo sapiens, HuT78, read-out: EC50
[9] = Homo sapiens, MT4, read-out: EC50

| Structure (SMILES) | EC50 [1, 8] [µg/mL] | EC50 [2, 8] [µg/mL] | APTT [3] [IU mg-1] | EC50 [4, 9] [µg/mL] | EC50 [5, 9] [µg/mL] | Selectivity index [6] | Selectivity index [7] | EC50 ([1]; hut78) [µg/mL] | EC50 ([2]; hut78) [µg/mL] | EC50 ([5]; mt4) [µg/mL] | EC50 ([4]; mt4) [µg/mL] |
| --- | --- | --- | --- | --- | --- | --- | --- | --- | --- | --- | --- |
| CCCCOC(=O)/C=C(\CO)OC1OC(COS(=O)(=O)[O-])C(OC2OC(C(=O)OCCCC)C(OC3OC(COS(=O)(=O)[O-])C(OC4OC(C(=O)OCCCC)C(OC5OC(COS(=O)(=O)[O-])C(O)C(O)C5NC(C)=O)C(O)C4OS(=O)(=O)[O-])C(O)C3NC(C)=O)C(O)C2OS(=O)(=O)[O-])C(O)C1NC(C)=O.[Na+].[Na+].[Na+].[Na+].[Na+] (stereo unspecified) | 100 | 20 | 1.2 | 6.5 | 2.5 | >77 | >200 | – | – | – | – |
| CC(=O)NC1C(OC2C(C(=O)[O-])OC(OC3C(COS(=O)(=O)[O-])OC(OC4C(C(=O)[O-])OC(OC5C(COS(=O)(=O)[O-])OC(O/C(=C/C(=O)[O-])CO)C(NC(C)=O)C5O)C(OS(=O)(=O)[O-])C4O)C(NC(C)=O)C3O)C(OS(=O)(=O)[O-])C2O)OC(COS(=O)(=O)[O-])C(O)C1O.[Na+].[Na+].[Na+].[Na+].[Na+].[Na+].[Na+].[Na+] (stereo unspecified) | 500 | 60 | 2.4 | 4.1 | 2.7 | >122 | >185 | – | – | – | – |
| CCCC(=O)OC/C(=C\C(=O)[O-])OC1OC(COS(=O)(=O)[O-])C(OC2OC(C(=O)[O-])C(OC3OC(COS(=O)(=O)[O-])C(OC4OC(C(=O)[O-])C(OC5OC(COS(=O)(=O)[O-])C(O)C(OC(=O)CCC)C5NC(C)=O)C(OC(=O)CCC)C4OS(=O)(=O)[O-])C(OC(=O)CCC)C3NC(C)=O)C(OC(=O)CCC)C2OS(=O)(=O)[O-])C(OC(=O)CCC)C1NC(C)=O.[Na+].[Na+].[Na+].[Na+].[Na+].[Na+].[Na+].[Na+] (stereo unspecified) | 15 | 20 | 6 | 0.5 | 1.2 | >1000 | >417 | – | – | – | – |
| C/C=C\COC(=O)/C=C(\CO)OC1OC(COS(=O)(=O)[O-])C(OC2OC(C(=O)OC/C=C/C)C(OC3OC(COS(=O)(=O)[O-])C(OC4OC(C(=O)OC/C=C/C)C(OC5OC(COS(=O)(=O)[O-])C(O)C(O)C5NS(=O)(=O)[O-])C(O)C4OS(=O)(=O)[O-])C(O)C3NS(=O)(=O)[O-])C(O)C2OS(=O)(=O)[O-])C(O)C1NS(=O)(=O)[O-].[Na+].[Na+].[Na+].[Na+].[Na+].[Na+].[Na+].[Na+] (stereo unspecified) | 10 | 1 | 3 | 0.1 | 1.3 | >5000 | >384 | – | – | – | – |
| C=CCOC(=O)/C=C(\CO)OC1OC(COS(=O)(=O)[O-])C(OC2OC(C(=O)OCC=C)C(OC3OC(COS(=O)(=O)[O-])C(OC4OC(C(=O)OCC=C)C(OC5OC(COS(=O)(=O)[O-])C(O)C(O)C5NS(=O)(=O)[O-])C(O)C4OS(=O)(=O)[O-])C(O)C3NS(=O)(=O)[O-])C(O)C2OS(=O)(=O)[O-])C(O)C1NS(=O)(=O)[O-].[Na+].[Na+].[Na+].[Na+].[Na+].[Na+].[Na+].[Na+] (stereo unspecified) | 100 | 3 | 2 | 0.2 | 1 | >2500 | >500 | – | – | – | – |
| C=CCCOC(=O)/C=C(\CO)OC1OC(COS(=O)(=O)[O-])C(OC2OC(C(=O)OCCC=C)C(OC3OC(COS(=O)(=O)[O-])C(OC4OC(C(=O)OCCC=C)C(OC5OC(COS(=O)(=O)[O-])C(O)C(O)C5NS(=O)(=O)[O-])C(O)C4OS(=O)(=O)[O-])C(O)C3NS(=O)(=O)[O-])C(O)C2OS(=O)(=O)[O-])C(O)C1NS(=O)(=O)[O-].[Na+].[Na+].[Na+].[Na+].[Na+].[Na+].[Na+].[Na+] (stereo unspecified) | 90 | 2 | 3 | 0.6 | 2.4 | >833 | >208 | – | – | – | – |
| O=C(/C=C(\CO)OC1OC(COS(=O)(=O)[O-])C(OC2OC(C(=O)OCc3ccccc3)C(OC3OC(COS(=O)(=O)[O-])C(OC4OC(C(=O)OCc5ccccc5)C(OC5OC(COS(=O)(=O)[O-])C(O)C(O)C5NS(=O)(=O)[O-])C(O)C4OS(=O)(=O)[O-])C(O)C3NS(=O)(=O)[O-])C(O)C2OS(=O)(=O)[O-])C(O)C1NS(=O)(=O)[O-])OCc1ccccc1.[Na+].[Na+].[Na+].[Na+].[Na+].[Na+].[Na+].[Na+] (stereo unspecified) | 1 | 2 | 4 | 0.33 | 0.4 | >1515 | >1250 | – | – | – | – |
| CCCCOC(=O)/C=C(\COC(=O)CCC)OC1OC(COS(=O)(=O)[O-])C(OC2OC(C(=O)OCCCC)C(OC3OC(COS(=O)(=O)[O-])C(OC4OC(C(=O)OCCCC)C(OC5OC(COS(=O)(=O)[O-])C(O)C(OC(=O)CCC)C5NS(=O)(=O)[O-])C(OC(=O)CCC)C4OS(=O)(=O)[O-])C(OC(=O)CCC)C3NS(=O)(=O)[O-])C(OC(=O)CCC)C2OS(=O)(=O)[O-])C(OC(=O)CCC)C1NS(=O)(=O)[O-].[Na+].[Na+].[Na+].[Na+].[Na+].[Na+].[Na+].[Na+] (stereo unspecified) | 4 | 4 | 5 | 0.28 | 0.27 | >1785 | >1850 | – | – | – | – |
| COc1ccc(COC(=O)/C=C(\CO)OC2OC(COS(=O)(=O)[O-])C(OC3OC(C(=O)OCc4ccc(OC)cc4)C(OC4OC(COS(=O)(=O)[O-])C(OC5OC(C(=O)OCc6ccc(OC)cc6)C(OC6OC(COS(=O)(=O)[O-])C(O)C(O)C6NS(=O)(=O)[O-])C(O)C5OS(=O)(=O)[O-])C(O)C4NS(=O)(=O)[O-])C(O)C3OS(=O)(=O)[O-])C(O)C2NS(=O)(=O)[O-])cc1.[Na+].[Na+].[Na+].[Na+].[Na+].[Na+].[Na+].[Na+] (stereo unspecified) | > 100 | > 100 | 4 | 0.1 | 4.3 | >5000 | >119 | – | – | – | – |
| CCCCCC(=O)OC/C(=C\C(=O)[O-])OC1OC(COS(=O)(=O)[O-])C(OC2OC(C(=O)[O-])C(OC3OC(COS(=O)(=O)[O-])C(OC4OC(C(=O)[O-])C(OC5OC(CS(=O)(=O)[O-])C(O)C(OC(=O)CCCCC)C5NS(=O)(=O)[O-])C(OC(=O)CCCCC)C4OS(=O)(=O)[O-])C(OC(=O)CCCCC)C3NS(=O)(=O)[O-])C(OC(=O)CCCCC)C2OS(=O)(=O)[O-])C(OC(=O)CCCCC)C1NS(=O)(=O)[O-].[Na+].[Na+].[Na+].[Na+].[Na+].[Na+].[Na+].[Na+].[Na+].[Na+].[Na+] (stereo in doubt; 3g) | – | – | – | – | – | – | >650 | 6 | 75 | 0.8 | – |
| CCCCCC(=O)OC/C(=C\C(=O)[O-])OC1OC(COS(=O)(=O)[O-])C(OC2OC(C(=O)[O-])C(OC3OC(COS(=O)(=O)[O-])C(OC4OC(C(=O)[O-])C(OC5OC(CS(=O)(=O)[O-])C(O)C(OC(=O)CCCCC)C5NS(=O)(=O)[O-])C(OC(=O)CCCCC)C4OS(=O)(=O)[O-])C(OC(=O)CCCCC)C3NS(=O)(=O)[O-])C(OC(=O)CCCCC)C2OS(=O)(=O)[O-])C(OC(=O)CCCCC)C1NS(=O)(=O)[O-].[Na+].[Na+].[Na+].[Na+].[Na+].[Na+].[Na+].[Na+].[Na+].[Na+].[Na+] (stereo in doubt; 3i) | – | – | – | – | – | >2600 | >1666 | – | 13 | 0.3 | – |
| CCCCCC(=O)OC/C(=C\C(=O)[O-])OC1OC(COS(=O)(=O)[O-])C(OC2OC(C(=O)[O-])C(OC3OC(COS(=O)(=O)[O-])C(OC4OC(C(=O)[O-])C(OC5OC(CS(=O)(=O)[O-])C(O)C(OC(=O)CCCCC)C5NS(=O)(=O)[O-])C(OC(=O)CCCCC)C4OS(=O)(=O)[O-])C(OC(=O)CCCCC)C3NS(=O)(=O)[O-])C(OC(=O)CCCCC)C2OS(=O)(=O)[O-])C(OC(=O)CCCCC)C1NS(=O)(=O)[O-].[Na+].[Na+].[Na+].[Na+].[Na+].[Na+].[Na+].[Na+].[Na+].[Na+].[Na+] (stereo in doubt; 3j) | – | – | – | – | – | >1250 | – | 2 | 10 | – | 0.4 |
| CCCC(=O)OC/C(=C\C(=O)[O-])O[C@H]1O[C@H](COS(=O)(=O)[O-])[C@@H](O[C@@H]2O[C@@H](C(=O)[O-])[C@@H](O[C@H]3O[C@H](COS(=O)(=O)[O-])[C@@H](O[C@@H]4O[C@@H](C(=O)[O-])[C@@H](O[C@H]5O[C@H](CS(=O)(=O)[O-])[C@@H](O)[C@H](OC(=O)CCC)[C@H]5NS(=O)(=O)[O-])[C@H](OC(=O)CCC)[C@H]4OS(=O)(=O)[O-])[C@H](OC(=O)CCC)[C@H]3NS(=O)(=O)[O-])[C@H](OC(=O)CCC)[C@H]2OS(=O)(=O)[O-])[C@H](OC(=O)CCC)[C@H]1NS(=O)(=O)[O-].[Na+].[Na+].[Na+].[Na+].[Na+].[Na+].[Na+].[Na+].[Na+].[Na+].[Na+] (stereo in doubt; 4k) | – | – | 29.3 | – | – | >980 | >1923 | 2 | – | 0.26 | 0.51 |
